Calls of active or inactive are those of the source. No cut-off for these calls is given here.

25 compounds from ChEMBL document CHEMBL2146408, “Primary amino acid derivatives: compounds with anticonvulsant and neuropathic pain protection activities” (J Med Chem, 2011) can be followed below.

In series [1] the test system is Mus musculus. Put plainly: Antinociceptive activity in ip dosed NMRI mouse assessed as inhibition of formalin-induced neuropathic pain after 30 mins. The class given is functional. Particulars: 0.5 h. The gist of the method: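 NMRI mice dosed ip at UCB Pharma, then tested in the formalin model of neuropathic pain. ED50 in mg/kg read 30 min after administration. Single-dose runs report the percentage protected.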

Series [2] concerns Mus musculus. Description: Anticonvulsant activity in ip dosed NMRI mouse assessed as protection against maximal electroshock-induced seizure after 30 mins. Particulars: 0.5 h. The class given is functional. Put shortly:
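Adult male NMRI mice dosed ip (UCB Pharma). MES test run per the Klitgaard procedure. […] Single-dose runs report the percentage of animals protected.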

Series [3] deals with Mus musculus. Put plainly: Anticonvulsant activity in ip dosed NMRI mouse assessed as protection against 6 Hz psychomotor seizure after 30 mins. Format: functional. Conditions: 0.5 h; for minimal effective dose: read-out: MED. The gist of the method: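 Adult male NMRI mice dosed ip (UCB Pharma). 6 Hz psychomotor seizure model at 44 mA, per Kaminski and co-workers.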
The subject of series [4] is Mus musculus. Description: Anticonvulsant activity in ip dosed CF1 mouse assessed as protection against maximal electroshock-induced seizure after 30 mins. Format: functional. Conditions: 0.5 h. The gist of the method:
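Adult male albino CF-1 (Carworth Farms No. 1) mice dosed ip under the NINDS ASP; maximal electroshock seizure test. For compounds with sufficient activity, a dose-response curve was run at the time of peak effect (hours).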
For orientation: Protection in the maximal electroshock model is a classic sign of anticonvulsant action.

The nature of series [5]: Neurotoxicity in ip dosed NMRI mouse assessed as minimal motor impairment after 30 mins. Format: toxicity, organism-based. Conditions: in vivo. The gist of the method:
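Adult male NMRI mice dosed ip at UCB Pharma. Neurological toxicity was scored on the rotorod test 30 min after dosing.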

The subject of series [6] is Mus musculus. Description: Anticonvulsant activity in NMRI mouse assessed as protection against subcutaneous pentylenetetrazol-induced seizure at 30 to 300 mg/kg, ip after 0.5 to 4 hrs. The class given is functional, organism-based.
The subject of series [7] is Rattus norvegicus. Put plainly: Anticonvulsant activity in po dosed Sprague-Dawley rat assessed as protection against maximal electroshock-induced seizure after 30 mins. Conditions: 0.5 h. Format: functional.
Series [8] is described as follows: Neurotoxicity in po dosed Sprague-Dawley rat assessed as minimal motor impairment after 30 mins by rotorod test. The class given is toxicity, organism-based. Particulars: in vivo. In general terms: The rotarod test checks motor coordination on a turning rod.
Series [9] is filed under the species Mus musculus. Put plainly: Protective index, ratio of TD50 for NMRI mouse to ED50 for NMRI mouse formalin-induced neuropathic pain model. Format: functional.
Series [10] can be described thus: Neurotoxicity in ip dosed CF1 mouse assessed as minimal motor impairment after 30 mins. Format: toxicity, organism-based. Particulars: in vivo.
For series [11], the species on record is Rattus norvegicus. Description: Protective index, ratio of TD50 for Sprague-Dawley rat to ED50 for Sprague-Dawley rat by maximal electroshock seizure test. The class given is functional. Put shortly:
(§1)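 Protective index computed as rotorod (mice) or behavioral (rats) TD50 divided by MES ED50, both in mg/kg in the same species and route.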

For series [12], the species on record is Mus musculus. Description: Protective index, ratio of TD50 for NMRI mouse to ED50 for NMRI mouse by maximal electroshock seizure test. Format: functional. Put shortly: as §1

One may read the ED50 as the dose at which the effect has come halfway, by size or by number of responders. Regarding `NC(CN1CCOCC1)C(=O)NCc1ccccc1` (racemic), the ED50 in the series with Mus musculus [1] is 69 mg/kg; in the series on Mus musculus [2], 89 mg/kg; in the series with Mus musculus [3] it was above 84 mg/kg.
For orientation: TD50 means the 50% point of the dose-response relation for the toxic effect studied. As to `CCC(NC(C)=O)C(=O)NCc1ccccc1` (racemic), the 50% effective dose (ED50) in the series on Mus musculus [4] was below 100 mg/kg. Further, in [5], the TD50 at 0.5 h was above 300 mg/kg.
Regarding `C[C@H](N)C(=O)NCc1ccccc1`, the values for the TD50 at 0.5 h in series [5] and in series [8] were above 300 mg/kg and above 80 mg/kg, respectively. Besides, in the series on Mus musculus [6], the result was inactive. Also, in the series on Rattus norvegicus [7], the 50% effective dose (ED50) was above 80 mg/kg.
On to `N[C@H](Cc1ccccc1)C(=O)NCc1ccccc1`, for which the ED50 was above 37 mg/kg in the series on Mus musculus [1] and 40 mg/kg in the series on Mus musculus [2]. Moreover, the minimal effective dose in the series on Mus musculus [3] amounted to 81 mg/kg.
In the case of `COC[C@H](N)C(=O)NCc1ccccc1`, the “Ratio TD50/ED50” value in the series filed under Mus musculus [9] is 0.5.
With `CCCC(NC(C)=O)C(=O)NCc1ccccc1` (racemic), in the series on Mus musculus [4], the ED50 worked out at 38 mg/kg.
As to `CCCOCC(N)C(=O)NCc1ccccc1` (racemic), the median effective dose (ED50) in the series on Mus musculus [1] was above 130 mg/kg; in the series on Mus musculus [2], 69 mg/kg; in the series on Mus musculus [3], above 130 mg/kg.
For the compound `CC(=O)NC(CN1CCOCC1)C(=O)NCc1ccccc1` (racemic), the 50% effective dose (ED50) with Mus musculus [4] was below 100 mg/kg. In addition, in [5], the TD50 at 0.5 h came out at 300 mg/kg.
On to `NC(CO)C(=O)NCc1ccccc1` (racemic), for which the median effective dose (ED50) with Mus musculus [1], with Mus musculus [2] and in the series with Mus musculus [3] was above 62 mg/kg each time. For the same compound, the TD50 at 0.5 h in series [10] is above 110 mg/kg. Further, the “Ratio TD50/ED50” value in the series listed under Mus musculus [9] was above 1.8.
As for `CC(=O)NC(C(=O)NCc1ccccc1)c1ccccn1` (racemic), the ED50 in the series with Mus musculus [4] was found to be 11 mg/kg.
`C#CCOCC(NC(C)=O)C(=O)NCc1ccccc1` (racemic): the TD50 at 0.5 h in series [5] came out at 59 mg/kg.
`CC(=O)N[C@@H](C(=O)NCc1ccccc1)C(C)C`: the 50% effective dose (ED50) with Mus musculus [4] was below 100 mg/kg. Further, in series [5], the TD50 at 0.5 h was above 300 mg/kg.
Take `C[C@@H](N)C(=O)NCc1ccccc1`: the TD50 at 0.5 h is below 100 mg/kg in [5] and above 30 mg/kg in series [8]. Besides, the result with Mus musculus [6] was inactive. The ED50 in the series on Rattus norvegicus [7] was 19 mg/kg. Besides, the “Ratio TD50/ED50” value in the series listed under Rattus norvegicus [11] was above 1.5.
Regarding `CC(=O)NC(C)C(=O)NCc1ccccc1` (racemic), in the series with Mus musculus [4], the ED50 is 76 mg/kg. Besides, the TD50 at 0.5 h in [5] is 450 mg/kg.
For the compound `CC(C)(C)[C@@H](N)C(=O)NCc1ccccc1`, the result in the series with Mus musculus [6] was inactive. Moreover, in series [8], the TD50 at 0.5 h is above 500 mg/kg.
Turning to `CC(=O)NC(CN(C)C)C(=O)NCc1ccccc1` (racemic), the 50% effective dose (ED50) in the series on Mus musculus [4] is below 30 mg/kg. The TD50 at 0.5 h in [5] was below 100 mg/kg.
`NCC(N)C(=O)NCc1ccccc1` (racemic): the ED50 in the series on Mus musculus [2] was above 68 mg/kg.
In the case of `CC(=O)NC(CN)C(=O)NCc1ccccc1` (racemic), in series [5], the TD50 at 0.5 h was above 100 mg/kg.
`CCCC[C@@H](N)C(=O)NCc1ccccc1`: the median effective dose (ED50) in the series on Mus musculus [1] was above 71 mg/kg; in the series on Mus musculus [2], 23 mg/kg; in the series with Mus musculus [3] it was 93 mg/kg.
On to `CC(=O)NC(C(=O)NCc1ccccc1)c1ccccc1` (racemic), for which the ED50 in the series on Mus musculus [4] is 20 mg/kg.
Turning to `N[C@H](CCO)C(=O)NCc1ccccc1`, the 50% effective dose (ED50) in the series with Mus musculus [1] is above 67 mg/kg; in the series on Mus musculus [2] it was above 160 mg/kg; in the series with Mus musculus [3], above 120 mg/kg.
As to `CC(=O)NC(C(=O)NCc1ccccc1)c1ccsc1` (racemic), the median effective dose (ED50) with Mus musculus [4] was found to be 88 mg/kg.
Take `N[C@@H](CO)C(=O)NCc1ccccc1`: the ED50 with Mus musculus [1] and in the series on Mus musculus [3] was above 62 mg/kg each time. The TD50 at 0.5 h in series [10] is above 110 mg/kg.
For the compound `CC(=O)NC(C(=O)NCc1ccccc1)c1cccs1` (centres undefined), the median effective dose (ED50) with Mus musculus [4] is 45 mg/kg.
`CCC[C@@H](N)C(=O)NCc1ccccc1`: the ED50 in the series on Mus musculus [1] was found to be 35 mg/kg; in the series with Mus musculus [2] it was 21 mg/kg. Also, the minimal effective dose in the series on Mus musculus [3] is 66 mg/kg. Further, the TD50 at 0.5 h in series [10] came out at 57 mg/kg. For the same compound, the “Ratio TD50/ED50” value worked out at 2.8 in the series listed under Mus musculus [12] and 1.6 in the series listed under Mus musculus [9].
